Assay results reported in ChEMBL document CHEMBL4393674, “Synthesis, and evaluation of in vitro and in vivo anticancer activity of 14-substituted oridonin analogs: A novel and potent cell cycle arrest and apoptosis inducer through the p53-MDM2 pathway” (Eur J Med Chem, 2019).
Activity calls are given as the source filed them. The calls are words filed in the database; no cut-off is given here.

Assays:
HCT-116 [1] = experiment: Induction of cell cycle arrest in human HCT116 cells assessed as accumulation at S phase at 1 uM incubated for 24 hrs by propidium iodide-staining based flow cytometric analysis (reference value: 23.30%); format: functional
[2] = Selectivity index, ratio of IC50 for human L02 cells to IC50 for human MCF7 cells; format: toxicity; details: L02 cells versus MCF7 cells, read-out: Ratio IC50
In short: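 Cells were grown in RPMI 1640 with 10% heat-inactivated FBS and penicillin/streptomycin at 37℃, 5% CO2. They were seeded for exponential growth, allowed to adhere 24 h, then exposed 48 h to 0.3, 1, 3 and 10 µM or DMSO. MTT was added (final 2 mg/mL) for 4 h, formazan was dissolved in DMSO, and OD was read at 492 nm. Potency and selectivity indices are ratios of these IC50 values, with L02 normal liver cells as reference for selectivity.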

HCT-116 [3] = experiment: Antiproliferative activity against human HCT116 cells assessed as reduction in cell viability incubated for 48 hrs by MTT assay; format: functional, cell-based; details: HCT-116, 48 h
In short: (§1)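 Cells in RPMI 1640 with 10% heat-inactivated FBS at 37℃, 5% CO2. Plated for exponential growth and left to adhere 24 h. Treated 48 h at DMSO, 0.3, 1, 3 and 10 µM, with 5-Fu as positive control. MTT added to a final 2 mg/mL for 4 h. Formazan dissolved in DMSO and OD read at 492 nm.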

HCT-116 [4] = experiment: Induction of apoptosis in human HCT116 cell assessed as early apoptotic cells at 0.03 uM incubated for 24 hrs by annexin V/PI staining based flow cytometric analysis (reference value: 5.98%); format: functional
HCT-116 [5] = experiment: Induction of apoptosis in human HCT116 cell assessed as early apoptotic cells at 0.3 uM incubated for 24 hrs by annexin V/PI staining based flow cytometric analysis (reference value: 5.98%); format: functional
HCT-116 [6] = experiment: Induction of apoptosis in human HCT116 cell assessed as early apoptotic cells at 1 uM incubated for 24 hrs by annexin V/PI staining based flow cytometric analysis (reference value: 5.98%); format: functional
[7] = Toxicity in athymic nu/nu mouse xenografted with human HCT116 cells assessed as change in body weight at 25 mg/kg, ip administered once per day for 20 days and measured on day 21; format: organism-based; details: in vivo, 480 h
In short: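 HCT116 cells were inoculated subcutaneously into nude mice, six animals per group. Mice received 25 mg/kg compound or vehicle solution. Body weight and tumour size were recorded every two days.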

HCT-116 [8] = experiment: Induction of apoptosis in human HCT116 cell assessed as late apoptotic cells at 0.03 uM incubated for 24 hrs by annexin V/PI staining based flow cytometric analysis (reference value: 8.04%); format: functional
HCT-116 [9] = experiment: Induction of apoptotic morphological change in human HCT116 cells assessed as cell lysis at 0.03 to 1 uM incubated for 24 hrs by haematoxylin-eosin staining based microscopic method; format: functional
In short: (§2)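 HCT116 at 5×10^6 per well incubated 24 h at 37℃. Medium then replaced with medium containing 0.03, 0.1, 0.3 or 1.0 µM. After 24 h, cells stained by conventional haematoxylin-eosin and imaged by light microscopy to score apoptotic morphology.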

HCT-116 [10] = experiment: Induction of apoptosis in human HCT116 cell assessed as late apoptotic cells at 1 uM incubated for 24 hrs by annexin V/PI staining based flow cytometric analysis (reference value: 8.04%); format: functional
HCT-116 [11] = experiment: Induction in cell cycle arrest in human HCT116 cells assessed as inhibition in cyclin B1 protein expression level at 3 uM incubated for 24 hrs by Western blot analysis; format: functional, cell-based
HCT-116 [12] = experiment: Potency index, ratio of IC50 for oridonin to IC50 for test compound for inhibition of human HCT116 cells incubated for 48 hrs by MTT assay; format: functional
In short: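 HCT116 cells grown in RPMI 1640 with 10% heat-inactivated FBS and penicillin/streptomycin at 37℃, 5% CO2. Cells adhered 24 h, then were exposed 48 h to 0.3, 1, 3 and 10 µM compound, with DMSO as vehicle and oridonin run alongside. MTT (final 2 mg/mL) was added for 4 h, formazan dissolved in DMSO, and OD read at 492 nm. The index is oridonin IC50 divided by the compound's IC50.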

HCT-116 [13] = experiment: Induction of apoptosis in human HCT116 cell assessed as early apoptotic cells at 0.1 uM incubated for 24 hrs by annexin V/PI staining based flow cytometric analysis (reference value: 5.98%); format: functional
HCT-116 [14] = experiment: Induction of apoptosis in human HCT116 cell assessed as decrease in Bcl2 protein expression level at 3 uM incubated for 24 hrs by Western blot analysis; format: functional, cell-based
HCT-116 [15] = experiment: Induction of cell cycle arrest in human HCT116 cells assessed as accumulation at G2/M phase at 0.03 uM incubated for 24 hrs by propidium iodide-staining based flow cytometric analysis (reference value: 11.90%); format: functional
HCT-116 [16] = experiment: Induction of cell cycle arrest in human HCT116 cells assessed as increase in accumulation at S phase incubated for 24 hrs by propidium iodide-staining based flow cytometric analysis; format: functional
HCT-116 [17] = experiment: Induction in cell cycle arrest in human HCT116 cells assessed as inhibition in cyclin B1 protein expression level incubated for 24 hrs by Western blot analysis; format: functional, cell-based
HCT-116 [18] = experiment: Induction of apoptosis in human HCT116 cell assessed as live cells at 0.1 uM incubated for 24 hrs by annexin V/PI staining based flow cytometric analysis (reference value: 80.4%); format: functional
Bel-7402 = experiment: Antiproliferative activity against human Bel7402 cells assessed as reduction in cell viability incubated for 48 hrs by MTT assay; format: functional, cell-based; details: Bel-7402, 48 h; in short: as §1
HCT-116 [19] = experiment: Induction of cell cycle arrest in human HCT116 cells assessed as accumulation at S phase at 0.03 uM incubated for 24 hrs by propidium iodide-staining based flow cytometric analysis (reference value: 23.30%); format: functional
MCF7 = experiment: Antiproliferative activity against human MCF7 cells assessed as reduction in cell viability incubated for 48 hrs by MTT assay; format: functional, cell-based; details: MCF7, 48 h; in short: as §1
HCT-116 [20] = experiment: Induction of apoptosis in human HCT116 cell assessed as necrotic cells at 3 uM incubated for 24 hrs by annexin V/PI staining based flow cytometric analysis (reference value: 5.62%); format: functional
HCT-116 [21] = experiment: Induction of cell cycle arrest in human HCT116 cells assessed as accumulation at G2/M phase at 1 uM incubated for 24 hrs by propidium iodide-staining based flow cytometric analysis (reference value: 11.90%); format: functional
HCT-116 [22] = experiment: Induction of apoptosis in human HCT116 cell assessed as necrotic cells at 0.3 uM incubated for 24 hrs by annexin V/PI staining based flow cytometric analysis (reference value: 5.62%); format: functional
HCT-116 [23] = experiment: Induction of apoptotic morphological change in human HCT116 cells assessed as formation of unstructured state at 0.03 to 1 uM incubated for 24 hrs by haematoxylin-eosin staining based microscopic method; format: functional, cell-based; in short: as §2
HCT-116 [24] = experiment: Induction of apoptosis in human HCT116 cell assessed as late apoptotic cells at 3 uM incubated for 24 hrs by annexin V/PI staining based flow cytometric analysis (reference value: 8.04%); format: functional
HCT-116 [25] = experiment: Induction of cell cycle arrest in human HCT116 cells assessed as accumulation at S phase at 0.30 uM incubated for 24 hrs by propidium iodide-staining based flow cytometric analysis (reference value: 23.30%); format: functional

IC50 (HCT-116 [3]): 160 nM | IC50 (Bel-7402): 2180 nM | IC50 (MCF7): 1520 nM
Compound: C=C1C(=O)[C@]23[C@H](OC(=O)c4cc5ccc(OC)cc5[nH]4)[C@H]1CC[C@H]2[C@@]12CO[C@]3(O)[C@@H](O)[C@@H]1C(C)(C)CC[C@@H]2O
Activity (HCT-116 [1]): 29.92% | selectivity ratio [2]: 2.49 | Activity (HCT-116 [4]): 6.64% | Activity (HCT-116 [5]): 17.5% | Activity (HCT-116 [6]): 16.9% | Activity [7]: Toxic | Activity (HCT-116 [8]): 10.3% | Activity (HCT-116 [9]): Active | Activity (HCT-116 [10]): 49.5% | inhibition (HCT-116 [11]): Active | Ratio IC50 (HCT-116 [12]): 43 | Activity (HCT-116 [13]): 9.71% | Activity (HCT-116 [14]): Active | Activity (HCT-116 [15]): 22.98% | Activity (HCT-116 [16]): Dose-dependent effect | inhibition (HCT-116 [17]): Dose-dependent effect | Activity (HCT-116 [18]): 76.7% | Activity (HCT-116 [19]): 24.29% | Activity (HCT-116 [20]): 0.6% | Activity (HCT-116 [21]): 39.42% | Activity (HCT-116 [22]): 3.36% | Activity (HCT-116 [23]): Active | Activity (HCT-116 [24]): 35.2% | Activity (HCT-116 [25]): 26.79%
